From ChEMBL document CHEMBL1806352, “Discovery of imidazo[1,2-b]pyridazines as IKKβ inhibitors. Part 3: exploration of effective compounds in arthritis models” (Bioorg Med Chem Lett, 2011)

Key:
[1] = Plasma concentration in BALB/c mouse at 30 mg/kg, po after 90 mins; assay type: ADME, organism-based; parameters: dose 30 mg/kg, route oral
[2] = Octanol-phosphate buffered saline distribution coefficient, log D of the compound at pH 7.4; assay type: physicochemical
How it was run: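 PBS pH 7.4 and 1-octanol were mutually pre-saturated for over 12 h. Compound (200 µM) was dissolved in one phase, an equal volume of the other phase was added, and the mixture was shaken 30 min at room temperature. Both phases were assayed by HPLC or LC/MS. Log D7.4 was calculated as log of the octanol/PBS peak area ratio.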

[3] = Permeability of the compound at pH 7.4 by PAMPA method; assay type: ADME; settings: read-out: permeability
How it was run: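 PAMPA was run with the donor filter coated with a phospholipid solution and the acceptor plate filled with acceptor buffer pH 7.4. Plates were incubated 4 h at 25 °C. Compound in both plates was quantified spectrometrically, and effective permeability Pe7.4 was calculated.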

[4] = Apparent permeability across MDCK cells at 10 uM after 1 hr by LC/MS/MS analysis; assay type: ADME, cell-based, Canis lupus familiaris; settings: dog
How it was run: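 MDCK cells were grown 6 days on transwells to form monolayers. Compound (10 µM in transport buffer, pH 6.0) was added apically. The basolateral side held buffer at pH 7.4 with 4% BSA, and metoprolol served as positive control. After 1 h at 37 °C, basolateral concentration was measured by LC/MS/MS. Papp was calculated from flux over 3600 s across a 0.33 cm² filter.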

[5] = Mean residence time in BALB/c mouse at 30 mg/kg, po; assay type: ADME, organism-based; parameters: dose 30 mg/kg, route oral; settings: in vivo
How it was run: (§1)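 Fed female BALB/c mice (7 weeks old, n = 3) received a single oral dose of 30 mg/kg suspended in 0.5% (w/v) methyl cellulose. Blood was drawn at 0.5, 1, 2, 4, 8 and 24 h, and plasma was stored at −20 °C. Drug was quantified by LC/MS/MS, and parameters were derived by non-compartmental analysis.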

[6] = Cmax in Wister-Lewis rat at 30 mg/kg, po; assay type: ADME, organism-based; parameters: dose 30 mg/kg, route oral; settings: in vivo
How it was run: (§2)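 Fed female Wistar–Lewis rats (7–8 weeks old, n = 3) were given 30 mg/kg orally as a suspension in 0.5% (w/v) methyl cellulose. Blood samples (0.3 ml) were taken at 0.5, 1, 2, 4, 8 and 24 h. Plasma levels were measured by LC/MS/MS and analysed non-compartmentally.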

[7] = Cmax in BALB/c mouse at 30 mg/kg, po; assay type: ADME, organism-based; parameters: dose 30 mg/kg, route oral; settings: in vivo; how it was run: as §1
[8] = AUC (0 to 24 hrs) in BALB/c mouse at 30 mg/kg, po; assay type: ADME, organism-based; parameters: time < 24 hr, dose 30 mg/kg, route oral; settings: plasma; how it was run: as §1
[9] = Tmax in BALB/c mouse at 30 mg/kg, po; assay type: ADME, organism-based; parameters: dose 30 mg/kg, route oral; settings: in vivo; how it was run: as §1
[10] = Tmax in Wister-Lewis rat at 30 mg/kg, po; assay type: ADME, organism-based; parameters: dose 30 mg/kg, route oral; settings: in vivo; how it was run: as §2
[11] = Oral steady-state volume of distribution in Wister-Lewis rat at 30 mg/kg, po; assay type: ADME, organism-based; parameters: dose 30 mg/kg, route oral; settings: in vivo, read-out: Vss/F; how it was run: as §2
[12] = Mean residence time in Wister-Lewis rat at 30 mg/kg, po; assay type: ADME, organism-based; parameters: dose 30 mg/kg, route oral; settings: in vivo; how it was run: as §2
[13] = Oral steady-state volume of distribution in BALB/c mouse at 30 mg/kg, po; assay type: ADME, organism-based; parameters: dose 30 mg/kg, route oral; settings: in vivo, read-out: Vss/F; how it was run: as §1
[14] = AUC (0 to 24 hrs) in Wister-Lewis rat at 30 mg/kg, po; assay type: ADME, organism-based; parameters: time < 24 hr, dose 30 mg/kg, route oral; settings: plasma; how it was run: as §2

SMILES | concentration at […] [1] | logD [2] | Papp [3] | further results
O=C(NC[C@@H]1C[C@@H](F)CN1)c1ccc(-c2cnc3ccc(NCCCF)nn23)cc1F | 480 ng/mL | 2.5 | 33 ×10⁻⁶ cm/s | 
CCCNc1ccc2ncc(-c3ccc(C(=O)NC[C@@H]4C[C@@H](F)CN4)c(F)c3)n2n1 | 540 ng/mL | 3.1 | > 50 ×10⁻⁶ cm/s | 
O=C(NC[C@@H]1C[C@@H](F)CN1)c1ccc(-c2cnc3ccc(NCCCCCF)nn23)cc1F | 110 ng/mL | 3.3 | 37 ×10⁻⁶ cm/s | 
O=C(NC[C@@H]1C[C@@H](F)CN1)c1ccc(-c2cnc3ccc(NCCCCF)nn23)cc1F | 420 ng/mL | 2.8 | > 50 ×10⁻⁶ cm/s | 
O=C(NCCN1CCCC1)c1ccc(-c2cnc3ccc(NCC4CC4)nn23)nc1 |  | 2 | 11 ×10⁻⁶ cm/s | 
CN(C)CCNC(=O)c1ccc(-c2cnc3ccc(NCC4CC4)nn23)cc1F | 110 ng/mL | 2.7 | > 50 ×10⁻⁶ cm/s | Papp at 1 h, 10 µM [4]: 6.2 ×10⁻⁶ cm/s
CN(C)CCNC(=O)c1ccc(-c2cnc3ccc(NCC4CC4)nn23)cc1 |  | 2.5 |  | Papp at 1 h, 10 µM [4]: 2.1 ×10⁻⁶ cm/s
CCCN(C[C@@H]1C[C@@H](F)CN1)C(=O)c1ccc(-c2cnc3ccc(NCC4CC4)nn23)cc1 |  | 3.4 |  | 
O=C(NC[C@@H]1C[C@@H](F)CN1)c1ccc(-c2cnc3ccc(NCC4CC4)nn23)cc1F | 380 ng/mL | 3.1 | > 50 ×10⁻⁶ cm/s | MRT [5]: 2.3 h; Cmax [6]: 4100 ng/mL; Cmax [7]: 260 ng/mL; AUC(0-t) at 24 h [8]: 888 ng·h/mL; Tmax [9]: 1 h; Tmax [10]: 4 h; Papp at 1 h, 10 µM [4]: 4.2 ×10⁻⁶ cm/s; Vd/F [11]: 6.5 L/kg; MRT [12]: 4.9 h; Vd/F [13]: 78 L/kg; AUC(0-t) at 24 h [14]: 23100 ng·h/mL
CCCCNc1ccc2ncc(-c3ccc(C(=O)NC[C@@H]4C[C@@H](F)CN4)c(F)c3)n2n1 | 600 ng/mL | 3.5 | > 50 ×10⁻⁶ cm/s | 
CCCCCNc1ccc2ncc(-c3ccc(C(=O)NC[C@@H]4C[C@@H](F)CN4)c(F)c3)n2n1 | 93 ng/mL | 4 | > 50 ×10⁻⁶ cm/s | 
CSCCNc1ccc2ncc(-c3ccc(C(=O)NC[C@@H]4C[C@@H](F)CN4)c(F)c3)n2n1 |  | 2.8 | > 50 ×10⁻⁶ cm/s | 
O=C(NC[C@@H]1CCCN1)c1ccc(-c2cnc3ccc(NCC4CC4)nn23)cc1 |  | 1.8 | 0.84 ×10⁻⁶ cm/s | 
CN(C)CCNC(=O)c1ccc(-c2cnc3ccc(NCC4CC4)nn23)nc1 |  | 2 | 14 ×10⁻⁶ cm/s | 
O=C(NC[C@@H]1C[C@@H](F)CN1)c1ccc(-c2cnc3ccc(NC4CCC4)nn23)cc1F | 1400 ng/mL | 3.3 | > 50 ×10⁻⁶ cm/s | MRT [5]: 2 h; Cmax [6]: 16000 ng/mL; Cmax [7]: 750 ng/mL; AUC(0-t) at 24 h [8]: 1860 ng·h/mL; Tmax [9]: 1 h; Tmax [10]: 2.8 h; Papp at 1 h, 10 µM [4]: 7 ×10⁻⁶ cm/s; Vd/F [11]: 1.7 L/kg; MRT [12]: 5.1 h; Vd/F [13]: 32 L/kg; AUC(0-t) at 24 h [14]: 95300 ng·h/mL

Continued, in another order:

concentration at […] [1] | logD [2] | Papp [3] | SMILES | further results
660 ng/mL | 3.6 | > 50 ×10⁻⁶ cm/s | O=C(NC[C@@H]1C[C@@H](F)CN1)c1ccc(-c2cnc3ccc(NC4CCCC4)nn23)cc1F | 
 | 5 |  | O=C(c1ccc(-c2cnc3ccc(NCC4CC4)nn23)cc1)N(Cc1ccc(Cl)cc1)C[C@@H]1C[C@@H](F)CN1 | 
290 ng/mL | 2.8 | > 50 ×10⁻⁶ cm/s | O=C(NCCN1CCCC1)c1ccc(-c2cnc3ccc(NCC4CC4)nn23)cc1F | Papp at 1 h, 10 µM [4]: 5.6 ×10⁻⁶ cm/s
 | 2.2 | 14 ×10⁻⁶ cm/s | O=C(NC[C@@H]1CCCN1)c1ccc(-c2cnc3ccc(NCC4CC4)nn23)cc1Cl | 
440 ng/mL | 2.6 | > 50 ×10⁻⁶ cm/s | O=C(NCCN1CCCC1)c1ccc(-c2cnc3ccc(NCC4CC4)nn23)cc1 | Papp at 1 h, 10 µM [4]: 2.3 ×10⁻⁶ cm/s
150 ng/mL | 3 | 40 ×10⁻⁶ cm/s | CSCCCNc1ccc2ncc(-c3ccc(C(=O)NC[C@@H]4C[C@@H](F)CN4)c(F)c3)n2n1 | 
140 ng/mL | 1.8 | 19 ×10⁻⁶ cm/s | O=C(NC[C@@H]1CCCN1)c1ccc(-c2cnc3ccc(NCC4CC4)nn23)cc1F | 
